Series [1] concerns the target Menin/Histone-lysine N-methyltransferase MLL (Homo sapiens, UniProt O00255). The experiment in a line: Inhibition of menin-MLL interaction (unknown origin) after 1 hr by fluorescence polarization assay. Type of series: protein assay. (In fluorescence polarisation assays a small probe gives low polarisation when free and higher when bound to something large.)
A short description of series [2]: Clearance in C57BL/6 mouse at 15 mg/kg, iv after 8 hrs by LC-MS/MS analysis. The series is classed as ADME, organism-based. The settings on record: in vivo. The procedure, abridged: (§1)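 Female C57BL/6 mice dosed iv at 15 mg/kg or orally at 30 mg/kg in 25% DMSO/25% PEG-400/50% PBS (v/v). Serial 50 μL blood samples collected over 24 h (8 h in one experiment), spun to plasma; concentrations by validated LC-MS/MS in positive-ion MRM mode; parameters from noncompartmental analysis.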

Series [3] deals with Bone marrow cell. Nature of the series: Selectivity index, ratio of GI50 for Hoxa9/Meis1 transformed mouse bone marrow cells to GI50 for MLL-AF9 transformed mouse bone marrow cells. Type of series: functional.
Series [4] in a line: Half life in CD-1 mouse liver microsomes at 1 uM after 3 to 60 mins by LC-MS/MS analysis. Type of series: ADME. (In general: Liver microsomes are vesicles of endoplasmic reticulum, rich in cytochrome P450 enzymes.)
The nature of series [5]: Growth inhibition of MLL-AF9 transformed mouse bone marrow cells after 7 days by MTT assay. The settings on record: Bone marrow cell, 168 h. The series is classed as functional. On the technique in general: Tetrazolium assays rely on reduction of a dye to a coloured formazan, in cell work by metabolically active cells.
The subject of series [6] is Mus musculus. Nature of the series: Half life in C57BL/6 mouse at 15 mg/kg, iv after 8 hrs by LC-MS/MS analysis. Type of series: ADME, organism-based. As to conditions: in vivo. Summed up:
as §1

Series [7] has as its system Mus musculus. Nature of the series: Oral bioavailability in C57BL/6 mouse at 30 mg/kg after 8 hrs by LC-MS/MS analysis. Type of series: ADME, organism-based. As to conditions: in vivo. The procedure, abridged: as §1
Series [8] has as its system Mus musculus. The experiment in a line: AUC in C57BL/6 mouse at 30 mg/kg, po after 8 hrs by LC-MS/MS analysis. Type of series: ADME, organism-based. On the set-up: dose 30 mg/kg, time < 8 hr, route oral. The settings on record: in vivo. Summed up:
as §1

Series [9] deals with Mus musculus. Nature of the series: AUC in C57BL/6 mouse at 15 mg/kg, iv after 8 hrs by LC-MS/MS analysis. Type of series: ADME, organism-based. On the set-up: time < 8 hr, dose 15 mg/kg, route intravenous. The settings on record: in vivo. Summed up: as §1
Series [10] deals with Mus musculus. Nature of the series: Cmax in C57BL/6 mouse plasma at 30 mg/kg, po after 8 hrs by LC-MS/MS analysis. As to conditions: in vivo. Type of series: ADME, organism-based. Set-up: dose 30 mg/kg, route oral. Summed up: as §1
Series [11] is described as follows: Growth inhibition of Hoxa9/Meis1 transformed mouse bone marrow cells after 7 days by MTT assay. The series is classed as functional. The settings on record: Bone marrow cell, 168 h.
For series [12], the system named is Mus musculus. The experiment in a line: Tmax in C57BL/6 mouse plasma at 30 mg/kg, po after 8 hrs by LC-MS/MS analysis. Type of series: ADME, organism-based. As to conditions: in vivo. The procedure, abridged: as §1
The subject of series [13] is Mus musculus. Nature of the series: Volume of distribution at steady state in C57BL/6 mouse at 15 mg/kg, iv after 8 hrs by LC-MS/MS analysis. The series is classed as ADME, organism-based. As to conditions: in vivo. Summed up:
as §1

The nature of series [14]: Efflux ratio of apparent permeability from […] side in human Caco2 cells at 10 uM after 2 hrs by LC-MS/MS analysis. The series is classed as ADME, cell-based. As to conditions: caco-2, 2 h.

Bounds are passed on as bounds.

Chain of Menin/Histone-lysine N-methyltransferase MLL (O00255 whole entry): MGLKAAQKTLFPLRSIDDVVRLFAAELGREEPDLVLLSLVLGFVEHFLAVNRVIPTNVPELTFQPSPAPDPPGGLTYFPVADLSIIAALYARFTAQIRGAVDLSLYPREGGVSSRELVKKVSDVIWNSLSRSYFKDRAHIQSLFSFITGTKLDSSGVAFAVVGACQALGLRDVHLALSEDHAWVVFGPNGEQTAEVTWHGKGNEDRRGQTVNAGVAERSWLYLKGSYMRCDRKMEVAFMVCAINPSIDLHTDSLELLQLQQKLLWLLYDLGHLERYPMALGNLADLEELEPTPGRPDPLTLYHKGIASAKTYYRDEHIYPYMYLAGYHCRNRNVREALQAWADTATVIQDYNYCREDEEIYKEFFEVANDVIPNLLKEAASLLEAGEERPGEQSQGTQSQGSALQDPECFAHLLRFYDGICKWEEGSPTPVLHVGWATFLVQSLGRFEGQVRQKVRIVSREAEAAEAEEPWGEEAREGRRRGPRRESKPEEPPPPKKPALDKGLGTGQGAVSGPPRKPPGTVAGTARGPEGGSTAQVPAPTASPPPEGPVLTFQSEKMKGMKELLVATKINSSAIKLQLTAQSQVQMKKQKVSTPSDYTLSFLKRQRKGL
Chain of Menin/Histone-lysine N-methyltransferase MLL (Q03164 1-2718 partner limits assumed): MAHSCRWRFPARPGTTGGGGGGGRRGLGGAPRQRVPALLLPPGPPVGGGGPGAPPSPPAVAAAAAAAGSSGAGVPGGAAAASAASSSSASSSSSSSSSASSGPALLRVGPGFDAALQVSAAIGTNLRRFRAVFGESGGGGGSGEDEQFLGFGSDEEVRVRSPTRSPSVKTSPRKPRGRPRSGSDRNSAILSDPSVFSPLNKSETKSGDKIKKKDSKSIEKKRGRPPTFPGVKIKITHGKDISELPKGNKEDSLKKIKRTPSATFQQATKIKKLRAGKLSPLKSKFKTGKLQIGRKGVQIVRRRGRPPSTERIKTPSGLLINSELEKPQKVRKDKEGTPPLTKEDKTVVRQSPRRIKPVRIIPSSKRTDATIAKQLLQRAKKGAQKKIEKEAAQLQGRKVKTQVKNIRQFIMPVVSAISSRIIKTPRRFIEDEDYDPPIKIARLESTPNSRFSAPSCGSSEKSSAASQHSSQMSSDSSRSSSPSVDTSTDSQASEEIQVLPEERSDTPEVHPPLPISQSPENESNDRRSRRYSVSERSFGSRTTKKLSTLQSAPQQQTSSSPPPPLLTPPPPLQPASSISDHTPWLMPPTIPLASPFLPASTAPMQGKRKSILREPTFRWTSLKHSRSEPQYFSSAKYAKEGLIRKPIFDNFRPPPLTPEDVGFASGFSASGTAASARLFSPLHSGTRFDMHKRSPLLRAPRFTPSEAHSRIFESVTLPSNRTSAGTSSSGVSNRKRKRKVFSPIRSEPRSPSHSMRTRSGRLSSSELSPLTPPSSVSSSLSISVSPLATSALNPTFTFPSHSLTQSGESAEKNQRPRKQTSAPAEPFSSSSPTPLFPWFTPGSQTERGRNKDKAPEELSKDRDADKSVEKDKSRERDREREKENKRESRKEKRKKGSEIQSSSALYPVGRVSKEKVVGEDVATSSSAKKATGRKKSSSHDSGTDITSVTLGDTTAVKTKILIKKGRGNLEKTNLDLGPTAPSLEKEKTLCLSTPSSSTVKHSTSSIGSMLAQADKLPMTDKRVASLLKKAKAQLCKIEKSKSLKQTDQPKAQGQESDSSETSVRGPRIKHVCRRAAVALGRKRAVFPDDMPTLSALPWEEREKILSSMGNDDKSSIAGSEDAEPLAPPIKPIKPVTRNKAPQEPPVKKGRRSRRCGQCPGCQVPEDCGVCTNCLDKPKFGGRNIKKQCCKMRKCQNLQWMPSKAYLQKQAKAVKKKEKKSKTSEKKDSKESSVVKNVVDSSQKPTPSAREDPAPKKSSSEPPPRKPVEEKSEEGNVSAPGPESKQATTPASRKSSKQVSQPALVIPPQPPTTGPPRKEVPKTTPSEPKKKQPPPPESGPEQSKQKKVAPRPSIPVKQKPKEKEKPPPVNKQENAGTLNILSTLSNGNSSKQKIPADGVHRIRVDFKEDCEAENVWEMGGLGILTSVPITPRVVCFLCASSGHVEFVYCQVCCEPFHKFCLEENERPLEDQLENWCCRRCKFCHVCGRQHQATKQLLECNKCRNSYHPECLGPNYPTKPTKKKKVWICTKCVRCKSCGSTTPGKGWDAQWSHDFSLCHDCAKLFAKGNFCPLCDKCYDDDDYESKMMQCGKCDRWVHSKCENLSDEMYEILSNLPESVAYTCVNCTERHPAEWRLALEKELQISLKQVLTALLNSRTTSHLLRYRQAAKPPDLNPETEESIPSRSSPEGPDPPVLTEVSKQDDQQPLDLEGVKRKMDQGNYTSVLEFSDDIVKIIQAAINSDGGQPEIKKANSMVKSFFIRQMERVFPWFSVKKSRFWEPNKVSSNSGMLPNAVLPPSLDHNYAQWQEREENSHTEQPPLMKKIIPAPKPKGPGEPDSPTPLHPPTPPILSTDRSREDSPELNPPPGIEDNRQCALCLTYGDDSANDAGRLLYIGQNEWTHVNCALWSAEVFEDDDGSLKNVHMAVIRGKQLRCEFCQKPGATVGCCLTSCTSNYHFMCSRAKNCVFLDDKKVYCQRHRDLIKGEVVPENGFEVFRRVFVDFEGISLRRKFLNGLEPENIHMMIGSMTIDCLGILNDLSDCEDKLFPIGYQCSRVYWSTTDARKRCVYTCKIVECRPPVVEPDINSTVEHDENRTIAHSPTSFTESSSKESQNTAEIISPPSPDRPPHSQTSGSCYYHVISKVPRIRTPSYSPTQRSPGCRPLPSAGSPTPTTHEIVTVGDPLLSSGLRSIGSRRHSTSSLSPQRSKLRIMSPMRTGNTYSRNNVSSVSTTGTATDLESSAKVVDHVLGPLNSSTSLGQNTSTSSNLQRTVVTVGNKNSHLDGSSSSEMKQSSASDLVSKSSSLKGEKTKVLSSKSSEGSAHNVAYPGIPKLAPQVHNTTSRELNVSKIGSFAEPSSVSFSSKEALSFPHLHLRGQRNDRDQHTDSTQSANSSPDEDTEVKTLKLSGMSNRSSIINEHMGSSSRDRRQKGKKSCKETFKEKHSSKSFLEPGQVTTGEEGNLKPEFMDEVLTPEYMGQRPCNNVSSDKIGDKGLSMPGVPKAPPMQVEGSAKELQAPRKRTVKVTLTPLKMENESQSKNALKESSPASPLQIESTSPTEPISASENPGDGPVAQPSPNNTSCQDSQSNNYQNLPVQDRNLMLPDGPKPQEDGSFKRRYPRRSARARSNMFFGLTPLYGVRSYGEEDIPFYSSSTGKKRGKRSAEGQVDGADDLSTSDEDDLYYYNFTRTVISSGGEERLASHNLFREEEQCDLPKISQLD
Chain of Menin/Histone-lysine N-methyltransferase MLL (Q03164 2719-3969 partner limits assumed): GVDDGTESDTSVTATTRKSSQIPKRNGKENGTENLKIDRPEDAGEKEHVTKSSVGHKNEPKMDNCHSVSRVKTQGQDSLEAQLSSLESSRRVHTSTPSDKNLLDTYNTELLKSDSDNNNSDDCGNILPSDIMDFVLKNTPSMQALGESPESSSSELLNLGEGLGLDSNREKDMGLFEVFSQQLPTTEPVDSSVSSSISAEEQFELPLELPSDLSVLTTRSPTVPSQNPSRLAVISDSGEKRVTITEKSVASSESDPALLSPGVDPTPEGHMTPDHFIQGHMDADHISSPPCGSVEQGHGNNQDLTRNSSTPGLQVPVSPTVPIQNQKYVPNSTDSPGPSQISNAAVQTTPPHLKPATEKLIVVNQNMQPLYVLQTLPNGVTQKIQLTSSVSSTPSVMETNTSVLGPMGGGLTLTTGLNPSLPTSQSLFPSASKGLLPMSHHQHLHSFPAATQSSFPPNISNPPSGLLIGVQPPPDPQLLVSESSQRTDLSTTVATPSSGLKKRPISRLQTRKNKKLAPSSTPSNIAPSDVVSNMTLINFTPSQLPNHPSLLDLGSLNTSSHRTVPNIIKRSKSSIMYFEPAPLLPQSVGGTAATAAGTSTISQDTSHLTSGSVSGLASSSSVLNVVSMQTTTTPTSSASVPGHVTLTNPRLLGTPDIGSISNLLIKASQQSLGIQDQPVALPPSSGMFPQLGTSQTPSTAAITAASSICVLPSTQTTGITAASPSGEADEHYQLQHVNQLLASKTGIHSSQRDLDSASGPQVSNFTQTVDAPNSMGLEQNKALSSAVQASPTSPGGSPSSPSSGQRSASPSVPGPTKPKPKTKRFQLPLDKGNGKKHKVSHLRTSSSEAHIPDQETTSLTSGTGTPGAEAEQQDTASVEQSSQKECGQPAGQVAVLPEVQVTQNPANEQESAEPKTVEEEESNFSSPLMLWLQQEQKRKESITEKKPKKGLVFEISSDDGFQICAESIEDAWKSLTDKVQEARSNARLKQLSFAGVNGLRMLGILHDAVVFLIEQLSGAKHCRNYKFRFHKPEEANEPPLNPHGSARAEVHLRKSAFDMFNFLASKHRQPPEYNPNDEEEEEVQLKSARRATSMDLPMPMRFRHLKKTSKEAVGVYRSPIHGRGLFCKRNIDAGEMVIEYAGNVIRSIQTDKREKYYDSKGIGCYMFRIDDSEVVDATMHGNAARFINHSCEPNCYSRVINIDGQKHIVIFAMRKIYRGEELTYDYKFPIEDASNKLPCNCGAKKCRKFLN

The IC50 is the midpoint of a concentration-inhibition curve. For orientation: clearance means the rate of elimination divided by the concentration. The low end stands for a low capacity for elimination, the high end for a high capacity for elimination. By GI50 is commonly meant the concentration giving 50% growth inhibition. Low readings indicate greater sensitivity of the cells, high ones lower sensitivity of the cells. One may read the AUC as concentration integrated over time. Low values mean low exposure, high ones high exposure. The term Cmax denotes the highest concentration seen after dosing. In general, Tmax refers to the time at which the peak concentration occurs. For orientation: Vdss means the apparent volume that relates the amount in the body to the concentration in plasma or blood. A low value points to little distribution into tissue. In the case of `COc1cc2c(cc(C#N)n2Cc2cn[nH]c2)c(C)c1CN1CCC(Nc2ncnc3sc(CC(F)(F)F)cc23)CC1`, in series [1], the IC50 came to 12 nM. The molecule further displayed a clearance in series [2] of 15 mL/min/kg. Moreover, the RatioGI50 in [3] stood at 23. Besides, the t1/2 in series [4] was 55 min; in [6], 1.4 h. Also, the GI50 worked out at 180 nM in [5] and 4.2 µM in series [11]. For the same molecule, in series [7], the F was found to be 1%. Besides, the AUC in series [8] was 383 ng·h/mL; in [9] it was 16235 ng·h/mL. Further, in [10], the Cmax is 101 ng/mL. Moreover, the Tmax in series [12] was 2 h. Also, the volume of distribution (Vdss) in [13] worked out at 1837 mL/kg.

`N#Cc1cc2cc(CN3CCC(Nc4ncnc5sc(CC(F)(F)F)cc45)CC3)ccc2n1CC(N)=O`: 25 nM corresponded to half-maximal inhibition in [1] (IC50). Further, the RatioGI50 in [3] is reported as 32. The same molecule had a t1/2 in series [4] of 54 min. The GI50 in series [5] turned out to be 780 nM; in series [11] it was 25 µM. Further, the Ratio in series [14] is recorded as over 90.
